For assay [1], the target named is T1, SULT2B1b S347D (Homo sapiens, UniProt O00204, S347D).
T1 sequence (O00204 1-365 S347D): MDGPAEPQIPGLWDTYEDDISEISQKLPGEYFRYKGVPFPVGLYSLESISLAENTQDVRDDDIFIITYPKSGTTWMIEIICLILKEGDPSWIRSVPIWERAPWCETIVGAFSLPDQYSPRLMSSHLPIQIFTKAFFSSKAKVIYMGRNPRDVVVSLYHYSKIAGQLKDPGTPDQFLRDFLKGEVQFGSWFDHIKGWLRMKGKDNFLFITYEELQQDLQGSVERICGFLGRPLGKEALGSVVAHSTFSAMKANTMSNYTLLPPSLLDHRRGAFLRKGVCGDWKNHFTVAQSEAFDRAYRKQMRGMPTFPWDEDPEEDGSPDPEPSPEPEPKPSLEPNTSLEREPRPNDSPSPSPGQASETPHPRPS
As to the kind of experiment: Equilibrium binding via intrinsic fluorescence. As to conditions: for Kd: Kd Quc. The gist of the method:
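Intrinsic fluorescence titrations of purified His/GST/MBP-tag-cleaved enzyme, excitation 290 nm, in KPO4 (50 mM), pH 7.5, 25 ± 2 °C. […] Triplicate averaged data were fit to a single-site-per-monomer model.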

The target in assay [2] is T2, SULT2B1b S347D spin-labeled at residue 247 (Homo sapiens, UniProt O00204, C225S/C278S/C81S/S247C/S347D).
T2 sequence (O00204 1-365 C81S/C225S/S247C/C278S/S347D): T1 sequence (O00204 1-365 S347D) with C81S, C225S, S247C, C278S
The experiment in a line: Initial-rate parameters, spin-labeled mutant 247. The class given is biochemical.

In assay [3] the target is T3, SULT2B1a (Homo sapiens, UniProt O00204).
T3 sequence (O00204 1-350 isoform O00204-2): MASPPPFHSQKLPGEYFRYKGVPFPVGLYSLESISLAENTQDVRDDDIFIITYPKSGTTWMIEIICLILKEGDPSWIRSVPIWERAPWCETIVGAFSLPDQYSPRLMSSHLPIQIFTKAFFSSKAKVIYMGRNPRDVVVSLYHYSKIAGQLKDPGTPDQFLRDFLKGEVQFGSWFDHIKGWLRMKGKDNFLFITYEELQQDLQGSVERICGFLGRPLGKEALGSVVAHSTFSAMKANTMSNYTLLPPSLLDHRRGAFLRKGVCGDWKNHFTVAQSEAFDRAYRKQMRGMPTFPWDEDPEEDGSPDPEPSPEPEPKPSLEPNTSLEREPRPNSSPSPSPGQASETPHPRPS
The experiment in a line: Initial-rate 1-HP sulfonation inhibition. Type of assay: biochemical.

The target of assay [4] is T4, SULT2B1b, S347D, Y257A (Homo sapiens, UniProt O00204, S347D/Y257A).
T4 sequence (O00204 1-365 Y257A/S347D): T1 sequence (O00204 1-365 S347D) with Y257A
As to the kind of experiment: Initial-rate parameters, direct-contact mutant Y257A.

For assay [5], the target named is T5, SULT2B1b C81S, C225S, C278S, S347D (Homo sapiens, UniProt O00204, C225S/C278S/C81S/S347D).
T5 sequence (O00204 1-365 C81S/C225S/C278S/S347D): T1 sequence (O00204 1-365 S347D) with C81S, C225S, C278S
The experiment in a line: Initial-rate parameters, non DTNB-reactive scaffold. The class given is biochemical.

The record followed here is article PMC9260854 (Biochemistry, 2022).

Residue numbers refer to the chain shown, from its start.

The term Kd denotes the equilibrium constant for the complex coming apart. Read a high Kd as lower affinity. In general, Ki refers to the equilibrium dissociation constant of an inhibitor or competing ligand from its target. High values mean a looser hold on the target, low ones a stronger hold on the target. Turning to `O=c1c(O)c(-c2ccc(O)c(O)c2)oc2cc(O)cc(O)c12` [quercetin], the dissociation constant (Kd) in assay [1] (enzyme form E (no PAP)) was found to be 5300 nM; in assay [1] (enzyme form E•PAP (PAP 30 μM)) it was 350 nM. In addition, in assay [1] (saturation with PAPS), the “increase of quercetin affinity” value is given as 15 fold. The inhibitory constant (Ki) worked out at 320 nM in assay [2], 1600 nM in assay [4] and 300 nM in assay [5]. For the same molecule, the inhibition by quercetin entry in assay [3] (concentrations as high as 10 μM) is “does not detectably inhibit”; in assay [3] (up to 100 μM quercetin), “No inhibition was detected”.
